Experimental data: ChEMBL document CHEMBL1130218, “Potent anandamide analogs: the effect of changing the length and branching of the end pentyl chain” (J Med Chem, 1997)
Activity calls are given as the source filed them. The rule behind the calls is not given here.

Key:
Mus musculus [1] = species on record: Mus musculus; assay: Hypothermia as measured from changes in rectal (RT) in mice; type: functional
In short: (§1)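 Separate group of mice; rectal temperature by thermistor probe inserted 25 mm before and 4 min after iv tail-vein injection (ethanol:emulphor:saline 1:1:18, 0.1 mL/10 g).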

Mus musculus [2] = species on record: Mus musculus; assay: Antinociception as measured from the tail - flick response (TF), in mice; type: functional
Cannabinoid receptor 1 [3] = target: T1, Cannabinoid receptor 1 (Mus musculus, UniProt P47746); assay: Binding affinity for Cannabinoid receptor 1 in presence of phenylmethylsulfonyl fluoride (PMSF)
T1 sequence (P47746 whole entry): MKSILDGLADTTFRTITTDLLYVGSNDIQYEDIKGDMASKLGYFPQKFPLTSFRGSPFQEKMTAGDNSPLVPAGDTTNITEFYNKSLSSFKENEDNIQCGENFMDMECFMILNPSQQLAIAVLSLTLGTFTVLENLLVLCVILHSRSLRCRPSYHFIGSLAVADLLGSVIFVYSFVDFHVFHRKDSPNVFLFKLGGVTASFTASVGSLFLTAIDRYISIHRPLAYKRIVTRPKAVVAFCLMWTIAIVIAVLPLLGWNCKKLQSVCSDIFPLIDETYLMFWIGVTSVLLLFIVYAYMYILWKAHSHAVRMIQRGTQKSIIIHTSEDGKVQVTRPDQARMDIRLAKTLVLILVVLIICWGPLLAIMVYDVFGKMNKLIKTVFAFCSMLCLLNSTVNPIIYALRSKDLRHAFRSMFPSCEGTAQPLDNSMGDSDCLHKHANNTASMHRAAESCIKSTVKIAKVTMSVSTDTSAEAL
In short: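 Radioligand binding to P2 membranes (150 µg protein) in 50 mM Tris-HCl, 1 mM EDTA, 3 mM MgCl2, 5 mg/mL BSA, with amidase inhibitor PMSF 50 µM; final ethanol ≤0.4%. 1 h at 30 °C; nonspecific binding with 1 µM CP-55,940; terminated with ice-cold buffer and rapid filtration through PEI-treated filters.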

Mus musculus [4] = species on record: Mus musculus; assay: Inhibition of spontaneous activity (SA) in mice; type: functional
In short: (§2)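 Measured in the same mice as tail-flick; iv tail-vein dosing in ethanol:emulphor:saline 1:1:18, 0.1 mL/10 g. Immediately after tail-flick (about 4 min post-injection) mice placed in individual photocell cages; beam interruptions over 16 beams counted for 10 min.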

Cannabinoid receptor 1 [5] = target: T1, Cannabinoid receptor 1; assay: Binding affinity for Cannabinoid receptor 1 in absence of phenylmethylsulfonyl fluoride (PMSF)
In short: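 Radioligand binding to P2 membranes (150 µg protein) in 50 mM Tris-HCl, 1 mM EDTA, 3 mM MgCl2, 5 mg/mL BSA; ethanolic stocks diluted, final ethanol ≤0.4%; no PMSF. 1 h at 30 °C; nonspecific binding with 1 µM CP-55,940; stopped with ice-cold buffer and rapid filtration through PEI-treated filters.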

Mus musculus [6] = species on record: Mus musculus; assay: Ring immobility (RI) in mice; type: functional
In short: (§3)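 Same mice as temperature test; immediately after temperature reading, mice placed on 5.5 cm ring 16 cm high and motionless time over 5 min recorded; % immobility = time/300 s × 100. iv tail-vein dosing in ethanol:emulphor:saline 1:1:18.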

Mus musculus [7] = species on record: Mus musculus; assay: Hypothermia as measured from changes in rectal (RT) in mice; Inactive; type: functional, organism-based; in short: as §1
Mus musculus [8] = species on record: Mus musculus; assay: Inhibition of spontaneous activity (SA) in mice; Inactive; type: functional, organism-based; in short: as §2
Mus musculus [9] = species on record: Mus musculus; assay: Ring immobility (RI) in mice; Inactive; type: functional, organism-based; in short: as §3
Mus musculus [10] = species on record: Mus musculus; assay: Antinociception as measured from the tail - flick response (TF), in mice; Inactive; type: functional, organism-based

Row | SMILES | ED50 (Mus musculus [1]) [mg/kg] | ED50 (Mus musculus [2]) [mg/kg] | Ki (Cannabinoid receptor 1 [3]) [nM] | ED50 (Mus musculus [4]) [mg/kg] | Ki (Cannabinoid receptor 1 [5]) [nM] | ED50 (Mus musculus [6]) [mg/kg] | ED50 (Mus musculus [7]) | ED50 (Mus musculus [8]) | ED50 (Mus musculus [9]) | ED50 (Mus musculus [10])
1 | CCCCCC(C)C/C=C\C/C=C\C/C=C\C/C=C\CCCC(=O)NCCO (centres undefined) | 12.2 | 5.48 | 11 | 6.22 | 51 | 5.29 | – | – | – | –
2 | CCCCCCC(C)(C)/C=C\C/C=C\C/C=C\C/C=C\CCCC(=O)NCCO | 7.49 | 2.16 | 7 | 2.17 | – | 1.17 | – | – | – | –
3 | CCCCCc1cc(O)c2c(c1)OC(C)(C)C1CCC(C)=C[C@@H]21 (single isomer, unassigned) [DRONABINOL] | 1.4 | 1.4 | – | 1 | – | 1.5 | – | – | – | –
4 | CCCCCC/C=C\C/C=C\C/C=C\C/C=C\CCCC(=O)NCCO | – | – | 24 | – | 3060 | – | inactive | inactive | inactive | inactive
5 | CCCCCCCC(C)(C)/C=C\C/C=C\C/C=C\C/C=C\CCC(C)C(=O)NCCF (centres undefined) | – | 12.8 | 14 | 20.3 | – | 33.3 | inactive | – | – | –
6 | CCCCC(C)(C)C/C=C\C/C=C\C/C=C\C/C=C\CCCC(=O)NCCO | – | – | 48 | 44.1 | 382 | – | inactive | – | inactive | inactive
7 | CCCCCCC(C)(C)/C=C\C/C=C\C/C=C\C/C=C\CCC(C)C(=O)NCCF (centres undefined) | 3.6 | 0.86 | 1 | 3.48 | – | 3.11 | – | – | – | –
8 | CCCCCCC(C)/C=C\C/C=C\C/C=C\C/C=C\CCC(C)C(=O)NCCF (centres undefined) | 0.08 | 1.3 | 4.8 | 1.15 | – | 2.22 | – | – | – | –
9 | CCCCCC(C)(C)C/C=C\C/C=C\C/C=C\C/C=C\CCCC(=O)NCCO | 9.38 | 57.3 | 19 | 3.36 | 39 | 5.05 | – | – | – | –
10 | CCCCCCC/C=C\C/C=C\C/C=C\C/C=C\CCCC(=O)NCCO | – | – | 55 | 20.4 | 1780 | – | inactive | – | inactive | inactive
11 | CCCCCC(C)(C)C/C=C\C/C=C\C/C=C\C/C=C\CCC(C)C(=O)NCCF (centres undefined) | 76.2 | 4.12 | 7.7 | 3.14 | – | 11.4 | – | – | – | –
12 | CCCCCC(C)C/C=C\C/C=C\C/C=C\C/C=C\CCC(C)C(=O)NCCF (centres undefined) | 0.24 | 4.08 | 3.3 | 2.09 | – | 2.67 | – | – | – | –
13 | CCCCC/C=C\C/C=C\C/C=C\C/C=C\CCC(C)C(=O)NCCF (centres undefined) | 2.73 | 6.99 | 5.7 | 4.78 | 15 | 1.6 | – | – | – | –
14 | CCCCC/C=C\C/C=C\C/C=C\C/C=C\CCCC(=O)NCCO [ANANDAMIDE] | 26.5 | 6.2 | – | 17.9 | – | 19.1 | – | – | – | –
15 | CCCCCCCC/C=C\C/C=C\C/C=C\C/C=C\CCC(C)C(=O)NCCF (centres undefined) | – | 15.3 | 8.2 | 3.52 | – | 6.37 | inactive | – | – | –
16 | CCCCCCCCC/C=C\C/C=C\C/C=C\C/C=C\CCCC(=O)NCCO | – | 14.4 | 25 | 7.35 | 79 | 5.13 | inactive | – | – | –
17 | CCCCCCCC/C=C\C/C=C\C/C=C\C/C=C\CCCC(=O)NCCO | – | – | 18 | – | 156 | – | – | inactive | – | inactive
